From PubChem BioAssay
Rows were chosen to be rich in hits. Some 1.9% of all compounds tested hit in one or more screens of this group.
MIN6 prolif – inducers of beta-cell replication in MIN6 cells; proliferation, % at 10 µM; MIN6 cells proliferation, ATPlite luminescence, 48 h; cells starved in 0.2% serum; 100% = growth in 10% serum; AID 2380; 330,000 tested, 0.29% active;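 active = compounds whose signal lies at least 3.5 SD above the mean of all wells on their plate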
CR mimetic SO – yeast age-related superoxide inhibition as caloric restriction mimetic; 330,000 tested, 0.18% active; superoxide response (% of plate mean), % at 10 µM; S. cerevisiae aged cells, superoxide DHE fluorescence; active compounds read low; AID 2690;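 active = superoxide response under a set limit, about three screen SD below normal, cut at about 65% in these data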;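 also: yeast aged for seven days with compound at 30 °C before DHE staining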
NR1D1 modulator – Rev-erb alpha (human) modulation; Rev-erbα–FITC-DNA binding, fluorescence polarization, 90 min; 370,000 tested, 0.79% active; AID 1259318; activity, % at 10 µM;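 active = activity above about 14%, limit read from the data; passing the limit was not always enough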
Target sequence (P20393 whole entry, looked up): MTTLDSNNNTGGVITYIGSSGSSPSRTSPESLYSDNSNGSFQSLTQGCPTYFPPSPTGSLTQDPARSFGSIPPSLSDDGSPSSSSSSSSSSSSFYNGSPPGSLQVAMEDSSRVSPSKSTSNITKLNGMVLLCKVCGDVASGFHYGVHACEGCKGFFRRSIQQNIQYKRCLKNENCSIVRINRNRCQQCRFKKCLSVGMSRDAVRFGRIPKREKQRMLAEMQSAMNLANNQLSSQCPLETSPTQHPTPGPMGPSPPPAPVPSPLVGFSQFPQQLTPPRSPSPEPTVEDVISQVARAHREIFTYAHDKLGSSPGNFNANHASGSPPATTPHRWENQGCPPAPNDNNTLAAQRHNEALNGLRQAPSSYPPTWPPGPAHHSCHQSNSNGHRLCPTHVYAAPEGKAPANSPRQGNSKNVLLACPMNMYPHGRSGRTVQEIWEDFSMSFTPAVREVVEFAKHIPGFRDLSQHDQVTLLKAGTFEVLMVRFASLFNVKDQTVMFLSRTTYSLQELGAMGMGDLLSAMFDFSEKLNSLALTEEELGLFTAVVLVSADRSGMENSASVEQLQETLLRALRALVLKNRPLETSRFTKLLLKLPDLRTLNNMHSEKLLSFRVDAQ
UCH37 inh – human UCH37 deubiquitinating enzyme inhibition | AID 588478 | purified proteasome/UCH37, Ub-AMC cleavage fluorescence | inhibition, % (concentration not given with the values) | 330,000 tested, 0.33% active;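 active = mean inhibition over replicate wells above about 20%, limit read from the data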
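Material: Human UCH37 enzyme supplied as purified proteasome complex | Schedule: 30 min preincubation with enzyme, 25 min cleavage at room temperature | Detection: AMC fluorescence 355/460 nm | Measure: % inhibition of Ub-AMC cleavage fluorescence | Controls: Wells without proteasome as full block, compound-free enzyme plus substrate as uninhibited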
PG9 Ab binder – binds the HIV-1 gp120 antibody PG9; TR-FRET gp120-PG9 antibody binding; AID 624416; inhibition, % at 6.7 µM; 360,000 tested, 0.43% active; in the data active = inhibition above about 8.5%
Rce1 inhib – inhibitors of yeast Ras-converting enzyme; 290,000 tested, 0.27% active; yeast membranes, quenched prenylated peptide cleavage fluorescence; AID 2563; calls only; Q03530;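 active = fall in fluorescence gain of 50% or more versus controls, with final raw signal at or below 3038400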
NR1D1 mod conf – Rev-erb alpha (human) modulation, hit confirmation. 3,000 tested, 61% active. shares compounds with NR1D1 modulator. Rev-erb alpha FITC-DNA binding, fluorescence polarization, 90 min. activation, % at 25 µM;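 active = activation at or above a set limit, or at least 3 SD above the negative control mean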
RORg counter – RORgamma DNA-binding activity, dose-response counter-screen; shares compounds with NR1D1 modulator; purified RORgamma protein-FITC-DNA binding, fluorescence polarization; IC50, µM; 910 tested, 8% active; AID 1259320;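 active = Compounds whose fitted half-maximal concentration for disrupting protein-DNA binding is below 10 micromolar; the record names Rev-erb in its text, so the target is in doubt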
A number is an active result; - = inactive; . = not tested or not shown; + = active, no number.

SMILES	MIN6 prolif	CR mimetic SO	NR1D1 modulator	UCH37 inh	PG9 Ab binder	Rce1 inhib	NR1D1 mod conf	others
Cc1ccc2nc(NC(=O)c3ccc4ncsc4c3)sc2c1	-	-	34.2	-	-	-	23.9
CN(C)/C=N/NC(=O)c1ccccc1	-	-	-	.	-	-	.
Cc1ccccc1Cn1cc(NC(=O)CSc2nc3c(c(C(F)(F)F)n2)CCc2ccccc2-3)cn1	-	-	19.4	-	-	-	-
CCOC(=O)C1=C(C#N)C(C(=O)OCC)c2ncccc21 (stereo not given)	.	.	33.9	.	-	.	22.1
S=C(NCCN1CCOCC1)NN=Cc1c2ccccc2cc2ccccc12	.	.	.	-	.	.	.
COc1ccc2c(c1)c(C(=O)NN=Cc1ccc(OC)c(OC)c1)c(C)n2C	.	.	.	-	.	.	.
COc1ccc(-c2ccc(C#N)c(SCC(=O)Nc3sc4c(c3C#N)CCC4)n2)cc1OC	-	-	39.6	-	-	-	24.0
CCOc1ccc(-c2nnc3ccc(SCC(=O)Nc4nc5ccc(C)cc5s4)nn23)cc1	-	-	34	-	-	-	34	RORg counter=-
O=C(ON=C1CCCc2occc21)c1ccccc1	.	.	.	-	.	.	.
COc1ccccc1-c1oc2ccccc2c1C#CCCO	-	-	-	-	-	.	.
CCOc1ccc2oc(-c3ccccc3)c(C(=O)N3CCN(C)CC3)c2c1	-	-	-	-	-	-	.
Nc1c(C(=O)NN=Cc2ccc([N+](=O)[O-])cc2)cnn1-c1ccccc1	.	.	.	-	.	.	.
CCOC(=O)c1c(NC(=O)CSc2nc3cc(Cl)ccc3s2)sc(C(C)=O)c1C	-	-	65.2	-	-	-	-
O=C(c1ccc(Cl)cc1)C(Cn1cncn1)C(Sc1ccccc1)c1ccccc1 (stereo not given)	-	-	-	-	-	-	.
ON=C1CCC(=NO)c2nn(-c3ccccc3)nc21	.	.	.	-	.	.	.
CCCc1nc(SCC(=O)Nc2nccs2)c2ccccc2n1	-	-	-	-	-	.	.
CCOc1ccc(CNC(=O)Cn2c(=O)c3cccn3c3ccccc32)cc1	-	-	39	-	-	-	24
C[C@H]1CN(S(=O)C(C)(C)C)[C@H](CCO)/C1=C\c1ccccc1 (stereo not given in full)	.	.	-	-	-	.	.
CCOc1ccccc1-n1c(SCC(=O)Nc2ccc(CC)cc2)nc2n[nH]c(C)c2c1=N	-	-	.	-	.	-	.
CNc1nc(NN=Cc2ccc([N+](=O)[O-])cc2)nc(Nc2ccccc2)n1	.	.	.	-	.	.	.
CC(=O)c1sc(NC(=O)c2oc3ccc(F)cc3c2C)nc1C	-	-	53.8	-	-	.	45.9	RORg counter=-
COc1ccc(C(=O)NN=C(C)c2ccc(NC(=O)Cc3ccccc3)cc2)c(OC)c1	.	.	.	-	.	.	.
C=CCn1c(=NC(=O)c2ccco2)sc2cc(C(=O)OCC)ccc21	-	-	29	-	-	-	23
Cc1ccc(Cn2nc(C)c(NC(=O)CSc3nc4c(c(C(F)(F)F)n3)CCc3ccccc3-4)c2C)cc1	.	-	44.6	-	-	-	28.6
N#C/C(=C\c1ccco1)c1nc2ccccc2s1	-	-	-	-	-	-	.
SMILES	MIN6 prolif	CR mimetic SO	NR1D1 modulator	UCH37 inh	PG9 Ab binder	Rce1 inhib	NR1D1 mod conf	others
COc1ccccc1C1CC(c2ccc(Br)cc2)=NN1C(=O)c1cccnc1 (stereo not given)	-	-	-	-	-	-	.
CC(=O)N1CCc2c(sc(NC(=O)C3CC3)c2-c2nc3ccccc3s2)C1	-	-	169.8	-	-	-	-
CN(C)c1ccc(N=C/C=C2/N(C)c3ccccc3C2(C)C)cc1	.	.	25.5	-	-	-	-
CCOC(=O)c1c(NC(=O)CSc2nc3ccccc3s2)sc(C(C)=O)c1C	-	-	25.3	-	-	-	42.7	RORg counter=-
CCCCNC(=O)CON=C(C)c1cc2ccccc2o1	.	.	.	-	.	.	.
Cc1ccc(C(=O)CSc2ncnc3sc4c(c23)CCCC4)cc1	-	-	34.3	-	-	-	18.4
CCOc1ccccc1NC(=O)CCSc1nc2n[nH]c(C)c2c(=N)n1-c1ccccc1Cl	-	-	34.7	-	41.1	.	-
O=C(CCc1c[nH]c2ccccc12)NCCc1ccc(Cl)cc1	-	-	37.2	-	-	-	35.6	RORg counter=-
Brc1ccc2nc(-c3ccc(CN4CCC(c5nc6ccccc6[nH]5)CC4)cc3)c(-c3ccccc3)nc2c1	.	.	16	.	-	.	12
O=C(NN=Cc1ccc(Br)s1)c1ccc([N+](=O)[O-])cc1	.	.	.	-	.	.	.
Cc1ccc2nc(NCCNC(=O)c3ccccc3)c(C#N)cc2c1	-	-	-	-	-	-	.
COc1cc2c(c(OC)c1OC)[C@@]1(c3ccccc3)CCCCC[C@H]1[C@@H]2NC(=O)C(F)(F)F	.	.	13.1	.	-	.	-
N#Cc1c(-c2cccs2)cc(-c2cccs2)[nH]c1=O	-	-	-	-	-	-	.
C=CCN1C(=O)/C(=C2/Sc3ccc(OC)cc3N2C)SC1=NCc1ccccc1	-	-	55	-	-	-	47	RORg counter=-
CCN=C1SC(CC(=O)NC(N)=O)C(=O)N1CC (stereo not given)	-	-	-	-	-	-	.
Cc1ccc(OCCC(=O)OCC(=O)NC(=O)NCc2ccccc2)cc1	-	-	17	-	-	-	-
Cc1cc(NC(=O)CSc2nc3cc(C)c(C)cc3cc2C)no1	-	-	85.4	-	-	-	47.8	RORg counter=-
CCOc1ccc2nc(NCCNC(=O)Nc3ccccc3)c(C#N)cc2c1	.	-	-	-	-	-	.
Cn1cc([N+](=O)[O-])c(C(=O)NN=Cc2ccc3c(c2)OCO3)n1	.	.	.	-	.	.	.
COc1cccc(C=NNC(=O)CN2CC(c3ccccc3)CC2=O)c1O (stereo not given)	.	.	.	-	.	.	.
O=C(COc1ccc2c(c1)OCO2)Nc1ccccc1F	-	-	-	-	-	-	.
COc1ccccc1C(=O)Nc1cccc(NC(=O)c2ccccc2OC)n1	-	-	23	-	-	-	-
O=C1C=C(Nc2ccccc2)C(=O)c2ccccc21	-	-	-	-	-	-	.
O=C(C1=C(O)C(=O)N(c2ncccn2)C1c1ccc(Cl)cc1)c1ccco1 (stereo not given)	-	-	-	-	-	-	.
O=C1c2cccc3c(O)ccc(c23)C(=O)N1Cc1ccccc1	-	-	73.4	-	-	-	73.0	RORg counter=-
SMILES	MIN6 prolif	CR mimetic SO	NR1D1 modulator	UCH37 inh	PG9 Ab binder	Rce1 inhib	NR1D1 mod conf	others
CCOCCCNc1nc2c(-c3ccccc3)nnn2c2ccccc12	-	-	26	-	-	-	-
COc1ccccc1/C=C/C=NNC(=O)c1ccc2nc[nH]c2c1	.	.	.	-	.	.	.
CSc1nc(C)c2c(n1)N(c1ccc(C(F)(F)F)cc1)CC2	-	-	23	-	-	-	-
O=C1CCCC(O)=C1C=Nc1ccc2c(c1)oc1ccccc12	-	-	30	-	-	-	28
Cc1[nH]c(C(=O)NN=Cc2ccc(N(C)C)cc2)c(C)c1C(=O)NN=Cc1ccc(N(C)C)cc1	.	.	.	-	.	.	.
O=C(O)c1cccc(CN2C(=O)c3ccccc3C2=O)c1	-	-	-	-	-	-	.
CS(=O)(=O)c1ccc2nc(NC(=O)c3cc([N+](=O)[O-])cc([N+](=O)[O-])c3)sc2c1	-	-	-	-	-	-	.
